Results on one compound are retold here after ChEMBL document CHEMBL4041524, “Synthesis and Characterization of a Novel γ-Aminobutyric Acid Type A (GABAA) Receptor Ligand That Combines Outstanding Metabolic Stability, Pharmacokinetics, and Anxiolytic Efficacy” (J Med Chem, 2016).

A short description of data set [1]: Cytotoxicity against HEK293T cells assessed as viable cells measured after 18 hrs by CellTiter-Glo assay. The class given is cell-based, HEK-293T. The settings on record: human, read-out: LD50. In a few lines: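 HEK293T cells were exposed to compound for 18 h (n = 4). Viable cells were quantified with CellTiter-Glo, and LD50 was derived.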
A short description of data set [2]: Total plasma concentration in Sprague-Dawley rat at 10 mg/kg, po measured after 60 mins by LC-MS/MS analysis. In kind it is ADME, organism-based. In a few lines: (§1)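 Sprague-Dawley rats (n = 3 per time point) were given 10 mg/kg p.o. Total plasma concentrations were taken at 15, 30, 60 and 120 min. Brain levels of the dosed ligand and of the carboxylic acid metabolite were taken at 60 or 120 min.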

The nature of data set [3]: Drug uptake in Sprague-Dawley rat brain at 10 mg/kg, po measured after 60 mins by LC-MS/MS analysis. The class given is ADME, organism-based. The settings on record: read-out: Drug uptake. The procedure, abridged: as §1
In another data set the test system is Mus musculus. Kind of data set: Toxicity in Swiss mouse assessed as change in motor coordination by measuring number of falls from the rotating rod at 10 mg/kg, ip administered 30 mins prior to testing measured for 2 mins by rotarod test relative to control. The settings on record: in vivo. The class given is organism-based. In a few lines: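 The same mice used for marble burying were placed on a rotarod at 4 r.p.m. for 2 min. No fall was scored success, one fall partial, and two falls failure.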

The target in data set [4] is T1, GABA-A receptor; alpha-3/beta-3/gamma-2 (Homo sapiens) (UniProt P18507+P28472+P34903). Kind of data set: Modulation of recombinant GABA alpha3beta3gamma2 receptor (unknown origin) expressed in Xenopus laevis oocytes assessed as change in GABA-induced EC(3 to 6) current at 100 nM by two-electrode voltage clamp assay. The class given is cell-based. In a few lines: (§2)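 Xenopus laevis oocytes expressing α1, α2, α3 or α5 β3γ2 GABAARs were recorded by two-electrode voltage clamp. Modulation of the GABA EC3-6 current (taken as 100%) was tested at 100 nM, 1 μM and 10 μM in the same cells. Values are mean ± SEM, n = 3–4.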
(In two-electrode clamp one electrode senses voltage and the other passes current.)

Data set [5] deals with T2, GABA-A receptor; alpha-5/beta-3/gamma-2 (Homo sapiens) (UniProt P18507+P28472+P31644). Kind of data set: Modulation of recombinant GABA alpha5beta3gamma2 receptor (unknown origin) expressed in Xenopus laevis oocytes assessed as change in GABA-induced EC(3 to 6) current at 1 uM by two-electrode voltage clamp assay. The class given is cell-based. In a few lines:
as §2

Data set [6] has as its target GABA-A receptor; alpha-2/beta-3/gamma-2 (Homo sapiens) (UniProt P18507+P28472+P47869). Kind of data set: Modulation of recombinant GABA alpha2beta3gamma2 receptor (unknown origin) expressed in Xenopus laevis oocytes assessed as change in GABA-induced EC(3 to 6) current at 10 uM by two-electrode voltage clamp assay. The class given is cell-based. The procedure, abridged:
as §2

Data set [7] has as its target T3, GABA-A receptor; alpha-1/beta-3/gamma-2 (Homo sapiens, UniProt P14867+P18507+P28472).
T3 sequence (P14867 whole entry): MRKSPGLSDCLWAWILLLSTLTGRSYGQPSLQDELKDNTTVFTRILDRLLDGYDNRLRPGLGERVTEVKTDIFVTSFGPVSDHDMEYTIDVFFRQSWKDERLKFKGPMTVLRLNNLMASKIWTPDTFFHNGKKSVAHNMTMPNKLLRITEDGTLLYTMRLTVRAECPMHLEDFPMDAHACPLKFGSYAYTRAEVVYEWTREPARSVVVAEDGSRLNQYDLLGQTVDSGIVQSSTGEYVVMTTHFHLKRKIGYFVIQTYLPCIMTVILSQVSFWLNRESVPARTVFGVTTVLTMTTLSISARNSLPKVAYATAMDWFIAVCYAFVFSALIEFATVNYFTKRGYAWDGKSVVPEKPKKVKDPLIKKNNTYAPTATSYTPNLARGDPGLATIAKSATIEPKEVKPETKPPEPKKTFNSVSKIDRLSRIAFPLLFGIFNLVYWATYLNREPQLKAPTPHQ
T3 sequence (P18507 whole entry): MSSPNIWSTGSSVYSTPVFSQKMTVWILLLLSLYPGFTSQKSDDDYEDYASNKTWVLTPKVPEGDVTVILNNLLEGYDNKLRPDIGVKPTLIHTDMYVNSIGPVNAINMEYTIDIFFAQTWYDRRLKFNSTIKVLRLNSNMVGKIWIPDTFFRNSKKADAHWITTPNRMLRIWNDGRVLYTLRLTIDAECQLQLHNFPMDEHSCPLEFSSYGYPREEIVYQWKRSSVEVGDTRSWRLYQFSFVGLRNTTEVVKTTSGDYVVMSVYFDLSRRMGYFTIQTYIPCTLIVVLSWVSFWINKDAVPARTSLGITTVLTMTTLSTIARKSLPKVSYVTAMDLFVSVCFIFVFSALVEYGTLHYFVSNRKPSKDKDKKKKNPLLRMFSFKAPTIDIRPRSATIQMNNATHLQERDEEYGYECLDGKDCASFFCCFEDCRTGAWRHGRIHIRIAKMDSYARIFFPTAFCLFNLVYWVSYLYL
T3 sequence (P28472 whole entry): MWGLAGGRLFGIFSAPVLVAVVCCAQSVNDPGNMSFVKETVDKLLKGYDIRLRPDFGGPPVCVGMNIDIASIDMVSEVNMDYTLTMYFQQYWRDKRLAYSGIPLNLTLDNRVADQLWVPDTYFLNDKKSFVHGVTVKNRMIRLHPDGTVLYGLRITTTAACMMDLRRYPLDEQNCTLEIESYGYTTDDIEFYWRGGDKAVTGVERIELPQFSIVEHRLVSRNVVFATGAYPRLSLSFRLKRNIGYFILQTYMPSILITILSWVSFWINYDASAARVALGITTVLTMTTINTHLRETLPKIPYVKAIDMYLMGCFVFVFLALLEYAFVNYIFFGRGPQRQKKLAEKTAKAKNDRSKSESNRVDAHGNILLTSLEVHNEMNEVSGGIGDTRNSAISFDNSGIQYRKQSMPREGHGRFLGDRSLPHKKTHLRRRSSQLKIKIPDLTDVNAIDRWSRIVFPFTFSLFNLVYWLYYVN
Kind of data set: Modulation of recombinant human GABA alpha1beta3gamma2 receptor expressed in HEK293 cells assessed as change in GABA-induced current at -80 mV holding potential preincubated for 3 mins followed by co-administration of GABA by electrophysiology method. In kind it is cell-based.

Data set [8] in a line: Cmax in femoral artery/vein cannulated Sprague-Dawley rat at 10 mg/kg, ip administered […] as single dose by LC-MS/MS analysis. The class given is ADME, organism-based. Also noted: dose 10 mg/kg, route intraperitoneal. Conditions: in vivo. In a few lines:
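Male Sprague-Dawley rats (n = 3 per time point) were dosed 1 mg/kg i.v. or 10 mg/kg i.p. Plasma concentrations were measured at set time points. Clearance, Vdss and T½ came from the i.v. arm, and AUC, Cmax and Tmax from the i.p. arm.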

The next data set relates to Plasma. Kind of data set: Unbound plasma concentration in Sprague-Dawley rat at 10 mg/kg, ip measured after 4 hrs. In kind it is ADME, organism-based. Conditions: in vivo. The procedure, abridged:
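Male Sprague-Dawley rats (n = 3) received 10 mg/kg i.p., and total plasma concentration was measured at 4 h. Fraction unbound in plasma was determined in vitro by equilibrium dialysis with rat plasma protein. Unbound concentration was calculated as fraction unbound × total concentration.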

The target in data set [9] is T1, GABA-A receptor; alpha-3/beta-3/gamma-2 (Homo sapiens). As to the kind of experiment: Modulation of recombinant GABA alpha3beta3gamma2 receptor (unknown origin) expressed in Xenopus laevis oocytes assessed as change in GABA-induced EC(3 to 6) current by two-electrode voltage clamp assay. In kind it is cell-based. The procedure, abridged:
as §2

Data set [10] concerns the target T2, GABA-A receptor; alpha-5/beta-3/gamma-2 (Homo sapiens). As to the kind of experiment: Modulation of recombinant GABA alpha5beta3gamma2 receptor (unknown origin) expressed in Xenopus laevis oocytes assessed as change in GABA-induced EC(3 to 6) current by two-electrode voltage clamp assay. The class given is cell-based. In a few lines:
as §2

Where only a bound is given, the exact number is not on record here.

The term EC50 denotes the concentration that produces a half-maximal response. One may read the Cmax as the highest concentration seen after dosing. On to `C#Cc1ccc2c(c1)C(c1ccccn1)=NCc1c(-c3cnco3)ncn1-2`, for which, in data set [1], the CC50 at 18 h is > 100000 nM. In addition, the concentration at 1 h in data set [2] turned out to be 3.91 µM; in [3] it was 3.64 µM. The Activity entry with Mus musculus is “Toxic”; in data set [4], 109%; in data set [5] it was 158%; in [6], 258%; in data set [9], “Dose-dependent effect”; in [10] it was “Dose-dependent effect”. Further, the concentration giving a half-maximal response (EC50) in data set [7] came out at 489 nM. The compound also displayed a Cmax in data set [8] of 3.09 µM. Besides, in the data set with Plasma, the “Cp(f)” value worked out at 0.552 µM.
